Test results from ChEMBL document CHEMBL2385016, “Inhibition of VEGF expression in cancer cells and endothelial cell differentiation by synthetic stilbene derivatives” (Bioorg Med Chem, 2013).
≈ marks a conversion by molar mass, not a printed value. Calls of active or inactive are those of the source. The calls are words filed in the database; no cut-off is given here.

Columns and labels:
HT-29 [1] = assay: Inhibition of VEGF mRNA expression in human HT-29 cells at 10 ug/mL after 48 hrs by RT-PCR analysis relative to control; values are per cent of control; details: HT-29, 48 h
[2] = Antiproliferative activity against BAEC after 3 days by MTT assay; type: functional; details: Bos taurus, 72 h
Summary of the method: (§1)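 MTT dye reduction. 3×10^3 BAE cells (collagenase-isolated) or 5×10^3 HT-29 cells per well in DMEM with 10% FBS, exposed to serial dilutions for 3 days at 37 °C, 5% CO2. MTT (5 mg/ml in PBS) added for 4 h, formazan dissolved in 0.04 N HCl/2-propanol, absorbance at 550 nm. Triplicate; IC50 is the concentration giving 50% survival. Compounds from 10 mg/mL DMSO stocks.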

HT-29 [3] = assay: Antiproliferative activity against human HT-29 cells after 3 days by MTT assay; type: functional, cell-based; details: HT-29, 72 h
Summary of the method: as §1

HT-29 [4] = assay: Inhibition of VEGF protein production in human HT-29 cells at 10 ug/mL after 72 hrs by ELISA relative to control; values are per cent of control; details: HT-29, 72 h
[5] = Antiangiogenic activity against BAEC assessed as inhibition of tube formation after 7 hrs by matrigel assay; type: functional; details: Bos taurus
Summary of the method: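 Wells coated with Matrigel (about 10.5 mg/mL), polymerized at least 30 min at 37 °C. 5×10^4 BAE cells seeded in DMEM with a range of compound concentrations. Incubated 7 h at 37 °C, 5% CO2, then viewed and photographed at 200×. Two observers scored tube formation. Value is the minimal concentration inhibiting differentiation.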

HT-29 [6] = assay: Inhibition of VEGF protein production in human HT-29 cells at 10 ug/mL after 72 hrs by ELISA relative to control; type: functional
Summary of the method: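 HT-29 cells at 70–80% confluence were serum-starved 24 h, then treated 72 h with compound in DMSO. VEGF secreted into culture supernatants was measured by human VEGF ELISA kit in ng/mL and compared with untreated and DMSO controls. At least three measurements per condition; mean ± SEM; one-sample t-tests.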

HT-29 [7] = assay: Inhibition of VEGF mRNA expression in human HT-29 cells at 20 ug/mL after 48 hrs by RT-PCR analysis relative to control; values are per cent of control; details: HT-29, 48 h
HT-29 [8] = assay: Inhibition of VEGF protein production in human HT-29 cells at 20 ug/mL after 72 hrs by ELISA relative to control; values are per cent of control; details: HT-29, 72 h

Row | IC50 (HT-29 [3]) [µM] | MIC [5] [µM] | Compound | level, % of control at 10 µg/mL (HT-29 [1]) [%] | IC50 [2] [µM] | level, % of control at 10 µg/mL (HT-29 [4]) [%] | inhibition (HT-29 [6]) | level, % of control at 20 µg/mL (HT-29 [7]) [%] | level, % of control at 20 µg/mL (HT-29 [8]) [%]
1 | 55 | 53 (≈ 12.5 µg/mL) | C=CCOc1ccccc1/C=C/c1ccccc1 | 50 | 313 | 41 | – | – | –
2 | 42.8 | 59.5 (≈ 12.5 µg/mL) | COc1ccccc1/C=C/c1ccccc1 | 70 | 152 | – | Active | – | –
3 | 127 | 32 (≈ 6.28 µg/mL) | Oc1cccc(/C=C/c2ccccc2)c1 [(E)-3-STILBENOL] | – | 91.7 | – | – | – | –
4 | 23 | 106 (≈ 25 µg/mL) | C=CCOc1ccc(/C=C/c2ccccc2)cc1 | – | > 400 | – | – | – | –
5 | 110 | 54.8 (≈ 12.5 µg/mL) | Oc1ccc(/C=C/c2cc(O)cc(O)c2)cc1 [RESVERATROL] | – | 48 | – | – | 86 | 65
6 | 26 | 475 (≈ 99.9 µg/mL) | COc1ccc(/C=C/c2ccccc2)cc1 | – | 418 | – | – | – | –
7 | 34.6 | 32 (≈ 6.28 µg/mL) | Oc1ccc(/C=C/c2ccccc2)cc1 [(E)-4-STYRYLPHENOL] | – | 33.6 | – | – | – | –
8 | 112 | 32 (≈ 6.28 µg/mL) | Oc1ccccc1/C=C/c1ccccc1 | 91 | 107 | 41 | – | – | –
